Measured values of several laboratories.
Lines come from different studies, so protocols differ.
Target: Proto-oncogene tyrosine-protein kinase Src (SRC, Homo sapiens, UniProt P12931)

| SMILES | assay | setting | remaining binding [%] |
| --- | --- | --- | --- |
| CC1CCCN1c1nccc(-c2cnn3ncccc23)n1 (stereo not shown) | binding | 1 µM | 100 |
| Nc1c(C(=O)NCc2ccc(C(=O)NCCCC3CCCCC3)cc2)cnn1-c1ccccc1 | cell-free assay, competition with immobilised ligand | 0.1 µM | 100 |
| O=C(c1ccc(Nc2ncc(Cl)c(-c3cc4ccccc4s3)n2)cc1)N1CCC(N2CCCC2)CC1 | binding, competition with immobilised ligand | 1 µM | 62 |
| COC(=O)Nc1nc2ccc(C(=O)c3ccccc3)cc2[nH]1 | cell-free assay, competition with immobilised ligand | 10 µM | 34 |
| O=c1nc(-c2ccccn2)sc2ccccc12 | cell-free assay, competition with immobilised ligand | 1 µM | 92 |
| COc1cnc(Nc2cccc(S(N)(=O)=O)c2)nc1N1CCN(c2ccccc2)C(=O)C1 | binding, competition with immobilised ligand | 1 µM | 100 |
| O=C(NCCCN1CCOCC1)c1ccc(Nc2ncc(Cl)c(-c3ccc(Cl)s3)n2)cc1 | binding, competition with immobilised ligand | 1 µM | 100 |
| Cc1cc(-n2nc(Cc3cc(F)cc(C(F)(F)F)c3)nc2C)ccc1C(N)=O | cell-free assay, competition with immobilised ligand | 1 µM | 95 |
| Cc1cnc(Nc2ccc(C(=O)N3CCC(N4CCCC4)CC3)cc2)nc1-c1cc2ccccc2s1 | binding, competition with immobilised ligand | 1 µM | 16 |
| c1cncc(-c2cccc(Nc3nccc(NC4CCCCC4)n3)c2)c1 | binding, competition with immobilised ligand | 10 µM | 2.2 |
| Cc1c(NC(=O)c2cc(C(N)=O)nc3cc(F)ccc23)c(C(F)(F)F)nn1Cc1ccc(C#N)cc1 | cell-free assay, competition with immobilised ligand | 1 µM | 81 |
| COc1ccnn2ncc(-c3ccnc(N(C)C)n3)c12 | binding | 1 µM | 100 |
| Cc1c[nH]c2nccc(Oc3c(F)cc(Nc4cc(Cl)nc(N)n4)cc3F)c12 | cell-free assay, competition with immobilised ligand | 0.1 µM | 100 |
| O=C(Nc1c[nH]nc1C(=O)NC1CCNCC1)c1cc(F)cc(F)c1 | binding, competition with immobilised ligand | 1 µM | 100 |
| FC(F)(F)Oc1cccc(-c2cnc3ccc(-c4ccncc4)nn23)c1 | binding, competition with immobilised ligand | 5 µM | 56 |
| CN(CCCC(F)(F)F)c1nccc(-c2cnn3ncccc23)n1 | binding | 1 µM | 100 |
| CNC(=O)[C@@H]1CC[C@@H](n2c(-c3ccc4cnccc4c3)nc3ccc(C(=O)NCc4cccc(C(N)=O)c4)cc32)C1 | binding, competition with immobilised ligand | 1 µM | 100 |
| C[C@H]1CCN(c2nccc(-c3cnn4ncccc34)n2)C1 | binding | 1 µM | 100 |
| CNC(=O)Nc1ccc2c(c1)[C@@]1(CC2)OC(=O)N(CC(=O)N(Cc2ccc(F)cc2)[C@@H](C)C(F)(F)F)C1=O | cell-free assay, competition with immobilised ligand | 1 µM | 90 |
| F[C@@H]1CCN(c2nccc(-c3cnn4ncccc34)n2)C1 | binding | 1 µM | 100 |
| O=C(Nc1cccnn1)N1CC(C/C=C/c2cncc(Oc3ccc(C(F)(F)F)cn3)n2)C1 | cell-free assay, competition with immobilised ligand | 1 µM | 100 |
| N[C@@H]1CCN(c2nccc(-c3cnn4ncccc34)n2)C1 | binding | 1 µM | 100 |
| CC(C)(C)c1ccc(-c2nc(CBr)nn2-c2cccc(O)c2)cc1 | cell-free assay, competition with immobilised ligand | 10 µM | 79 |
| COc1ncc2cc3ccccc3nc2c1C#N | cell-free assay, competition with immobilised ligand | 5 µM | 88 |
| CN(C)c1ncc(F)c(-c2cnn3ncccc23)n1 | binding | 1 µM | 79 |
